The source made the active and inactive calls. The calls are words filed in the database; no cut-off is given here.
Experiments:
Cannabinoid receptor 1 [1] = target: T1, Cannabinoid receptor 1 (Homo sapiens, UniProt P21554); assay: Agonist activity at recombinant human CB1 receptor expressed in CHO cells assessed as inhibition of forskolin-induced cAMP accumulation at 100 uM after 5 mins by cAMP-competition binding assay relative to CP55,940; assay type: functional, cell-based
Summary of the method: (§1)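 Forskolin (10 μM)-stimulated cAMP accumulation in CHO cells stably expressing the human CB1 or CB2 receptor. Test agents at 100 μM. Efficacy given as a percentage of the maximal effect of the full agonist CP55,940 (1 μM), taken as 100%. At least three independent experiments, each run in duplicate.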

Cannabinoid receptor 2 [2] = target: T2, Cannabinoid receptor 2 (Homo sapiens, UniProt P34972); assay: Agonist activity at recombinant human CB2 receptor expressed in CHO cells assessed as inhibition of forskolin-induced cAMP accumulation at 100 uM after 5 mins by cAMP-competition binding assay relative to CP55,940; assay type: functional, cell-based; summary of the method: as §1
Cannabinoid receptor 1 [3] = target: T1, Cannabinoid receptor 1; assay: Agonist activity at recombinant human CB1 receptor expressed in CHO cells assessed as inhibition of forskolin-induced cAMP accumulation after 5 mins by cAMP-competition binding assay; assay type: functional, cell-based
[4] = target: T3, Fatty-acid amide hydrolase 1 (Rattus norvegicus) (UniProt P97612); assay: Inhibition of FAAH in rat brain microsome using pyrenylbutanamide as substrate after 60 mins by HPLC analysis; assay type: microsomes
T3 sequence (whole entry): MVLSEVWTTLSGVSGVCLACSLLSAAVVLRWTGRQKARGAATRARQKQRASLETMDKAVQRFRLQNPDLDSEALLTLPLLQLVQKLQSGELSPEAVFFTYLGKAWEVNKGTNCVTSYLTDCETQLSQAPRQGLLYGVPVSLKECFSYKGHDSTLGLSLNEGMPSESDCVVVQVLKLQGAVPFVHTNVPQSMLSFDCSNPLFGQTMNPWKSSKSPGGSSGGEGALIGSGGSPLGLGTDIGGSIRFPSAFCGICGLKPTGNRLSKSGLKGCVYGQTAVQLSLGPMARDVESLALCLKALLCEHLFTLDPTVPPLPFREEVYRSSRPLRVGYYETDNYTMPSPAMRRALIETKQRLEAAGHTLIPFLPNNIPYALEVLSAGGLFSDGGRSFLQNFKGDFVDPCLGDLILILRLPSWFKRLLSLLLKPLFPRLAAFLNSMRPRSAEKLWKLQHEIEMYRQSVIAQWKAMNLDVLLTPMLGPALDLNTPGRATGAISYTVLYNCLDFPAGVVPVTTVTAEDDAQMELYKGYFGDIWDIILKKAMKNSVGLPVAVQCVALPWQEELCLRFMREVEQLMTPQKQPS
Summary of the method: (§2)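 Rat brain preparations were used as the FAAH or MAGL enzyme source. Compounds were tested at 10 μM and the extract at 50 μg/mL, read as percent inhibition.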

[5] = target: G-protein coupled receptor 55 (Homo sapiens) (UniProt Q9Y2T6); assay: Antagonist activity at human GPR55 expressed in CHO cells assessed as inhibition of LPI-induced beta-arrestin translocation at 10 uM after 90 mins by luminescence assay; assay type: cell-based
Summary of the method: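 Human GPR55 expressed recombinantly in CHO cells. β-Arrestin recruitment stimulated by LPI (1 μM) was read as luminescence by β-galactosidase enzyme fragment complementation. Test agents at 10 μM, extract at 50 μg/mL, with the LPI response set to 100%. KB derived from the rightward shift of the LPI concentration-response curve with antagonist present at 10 μM. Three independent experiments in duplicate.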

[6] = target: T4, Monoglyceride lipase (Rattus norvegicus) (UniProt Q8R431); assay: Inhibition of MAGL in rat brain microsome using pyrenylbutanamide as substrate after 60 mins by HPLC analysis; assay type: microsomes; summary of the method: as §2
T4 sequence (whole entry): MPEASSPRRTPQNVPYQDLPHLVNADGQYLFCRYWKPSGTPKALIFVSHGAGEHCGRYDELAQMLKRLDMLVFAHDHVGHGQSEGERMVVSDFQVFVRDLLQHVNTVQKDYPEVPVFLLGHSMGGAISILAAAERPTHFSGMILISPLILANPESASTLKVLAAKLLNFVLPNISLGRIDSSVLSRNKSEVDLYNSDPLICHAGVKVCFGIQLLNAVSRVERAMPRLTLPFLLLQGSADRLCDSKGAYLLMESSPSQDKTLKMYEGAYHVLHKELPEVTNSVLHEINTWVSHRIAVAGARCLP

Cannabinoid receptor 2 [7] = target: T2, Cannabinoid receptor 2; assay: Agonist activity at recombinant human CB2 receptor expressed in CHO cells assessed as inhibition of forskolin-induced cAMP accumulation after 5 mins by cAMP-competition binding assay; assay type: functional, cell-based
Cannabinoid receptor 2 [8] = target: T2, Cannabinoid receptor 2; assay: Displacement of [3H]CP55,940 from recombinant human CB2 receptor expressed in CHO cells after 2 hrs by liquid scintillation counting; assay type: cell-based
Cannabinoid receptor 1 [9] = target: T1, Cannabinoid receptor 1; assay: biochemical; assay type: cell-based, CHO
Cannabinoid receptor 2 [10] = target: T2, Cannabinoid receptor 2; assay: Partial agonist activity at recombinant human CB2 receptor expressed in CHO cells assessed as inhibition of forskolin-induced cAMP accumulation at 100 uM after 5 mins by cAMP-competition binding assay relative to CP55,940; assay type: functional, cell-based
Summary of the method: (§3)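 CHO cells recombinantly expressing human CB1 or CB2 receptor; forskolin (10 μM)-stimulated cAMP accumulation inhibited by test compound over a concentration range. Efficacy measured at 100 μM relative to the maximal effect of full agonist CP55,940 (1 μM) = 100%. EC50 from concentration-response curves; at least three independent experiments in duplicate, means ± SEM.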

Cannabinoid receptor 2 [11] = target: T2, Cannabinoid receptor 2; details: CHO, 10 uM
[12] = target: G-protein coupled receptor 55 (Homo sapiens) (UniProt Q9Y2T6); assay: Antagonist activity at human GPR55 expressed in CHO cells assessed as inhibition of LPI-induced beta-arrestin translocation after 90 mins by luminescence assay; assay type: cell-based
Summary of the method: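 CHO cells expressing human GPR55; β-arrestin recruitment read as luminescence by β-galactosidase enzyme fragment complementation. LPI agonist curves run with and without test compound at 10 μM, giving a parallel shift from which KB was derived; single-point inhibition tested against LPI at 1 μM (100%). Three independent experiments in duplicate, means ± SEM.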

CHO = assay: Ratio of EC50 for recombinant human CB1 receptor expressed in CHO cells to recombinant human CB2 receptor expressed in CHO cells assessed as inhibition of forskolin-induced cAMP accumulation; assay type: cell-based
Cannabinoid receptor 1 [13] = target: T1, Cannabinoid receptor 1; assay: Partial agonist activity at recombinant human CB1 receptor expressed in CHO cells assessed as inhibition of forskolin-induced cAMP accumulation at 100 uM after 5 mins by cAMP-competition binding assay relative to CP55,940; assay type: functional, cell-based; summary of the method: as §3

T1 sequence (P21554 whole entry): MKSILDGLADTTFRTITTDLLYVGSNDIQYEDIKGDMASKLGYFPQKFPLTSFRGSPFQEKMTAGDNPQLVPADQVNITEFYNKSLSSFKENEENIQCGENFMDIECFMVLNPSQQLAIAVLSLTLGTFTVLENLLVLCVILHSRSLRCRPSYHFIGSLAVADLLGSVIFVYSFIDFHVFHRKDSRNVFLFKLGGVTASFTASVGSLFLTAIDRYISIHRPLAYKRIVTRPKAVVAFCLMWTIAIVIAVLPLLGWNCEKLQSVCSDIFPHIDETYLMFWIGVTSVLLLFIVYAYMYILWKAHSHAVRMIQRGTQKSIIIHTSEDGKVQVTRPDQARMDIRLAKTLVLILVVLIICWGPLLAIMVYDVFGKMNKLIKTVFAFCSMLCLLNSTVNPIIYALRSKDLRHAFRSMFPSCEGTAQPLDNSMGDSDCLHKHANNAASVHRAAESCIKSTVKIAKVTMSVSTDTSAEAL
T2 sequence (P34972 whole entry): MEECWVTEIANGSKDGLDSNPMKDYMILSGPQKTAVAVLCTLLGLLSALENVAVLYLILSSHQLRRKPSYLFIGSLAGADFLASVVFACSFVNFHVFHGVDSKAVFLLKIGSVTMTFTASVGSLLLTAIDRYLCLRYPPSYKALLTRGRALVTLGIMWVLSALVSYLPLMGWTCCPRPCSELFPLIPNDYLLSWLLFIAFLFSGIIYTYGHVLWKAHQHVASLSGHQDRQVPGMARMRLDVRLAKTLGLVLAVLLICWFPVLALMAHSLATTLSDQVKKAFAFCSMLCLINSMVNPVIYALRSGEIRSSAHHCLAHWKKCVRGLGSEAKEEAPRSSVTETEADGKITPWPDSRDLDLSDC
G-protein coupled receptor 55 (Homo sapiens), sequence (Q9Y2T6 whole entry, the tested form may be a part): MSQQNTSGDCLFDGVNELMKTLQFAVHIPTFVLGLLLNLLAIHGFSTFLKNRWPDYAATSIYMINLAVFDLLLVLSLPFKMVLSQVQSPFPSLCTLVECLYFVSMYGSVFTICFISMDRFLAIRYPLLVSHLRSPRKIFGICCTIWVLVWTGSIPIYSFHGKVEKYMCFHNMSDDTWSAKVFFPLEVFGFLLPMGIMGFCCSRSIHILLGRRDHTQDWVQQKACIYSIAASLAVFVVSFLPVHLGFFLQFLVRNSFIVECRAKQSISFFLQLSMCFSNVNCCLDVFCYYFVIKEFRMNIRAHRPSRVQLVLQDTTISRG

| SMILES | Efficacy (Cannabinoid receptor 1 [1]) [%] | Efficacy (Cannabinoid receptor 2 [2]) [%] | EC50 (Cannabinoid receptor 1 [3]) [µM] | inhibition [4] | inhibition [5] [%] | inhibition [6] | EC50 (Cannabinoid receptor 2 [7]) [µM] | Ki (Cannabinoid receptor 2 [8]) [µM] | Ki (Cannabinoid receptor 1 [9]) [µM] | EC50 (Cannabinoid receptor 2 [10]) [µM] | Efficacy (Cannabinoid receptor 2 [11]) [%] | Kb [12] [µM] | Ratio EC50 (CHO) | EC50 (Cannabinoid receptor 1 [13]) [µM] |
| --- | --- | --- | --- | --- | --- | --- | --- | --- | --- | --- | --- | --- | --- | --- |
| C/C=C/c1ccc(O)c(-c2cc(/C=C/C)ccc2O)c1 | 134 | 55 | > 10 | inactive | 0 | inactive | 8.73 | 3.14 | > 10 |  |  |  |  |  |
| CCCc1ccc(O)c(-c2cc(CCC)ccc2O)c1 | 124 |  | 9.01 | inactive | 96 | inactive |  | 0.416 | 2.26 | 0.17 | 49 | 13.3 |  |  |
| CCCCCCC(C)(C)c1ccc([C@@H]2C[C@H](O)CC[C@H]2CCCO)c(O)c1 |  |  |  |  | 92 |  |  |  |  |  |  | 1.89 |  |  |
| C=CCc1ccc(O)c(-c2cc(CC(O)CO)ccc2O)c1 (racemic) |  |  |  | inactive | 4 | inactive |  | > 10 | > 10 |  |  |  |  |  |
| C=CCc1ccc(O)c(-c2ccc(O)c(CC=C)c2)c1 [HONOKIOL] | 168 | 0 | > 10 | inactive | 42 | inactive |  | 5.61 | 6.46 |  |  |  |  |  |
| C=CCc1ccc(O)c(-c2cc(CC=C)ccc2O)c1 [MAGNOLOL] | 62 | 31 |  | inactive | 0 | inactive |  | 1.44 | 3.15 | 3.28 |  |  | 6 | 18.3 |
